Legend:
[1] = biological target: T1, Nitric oxide synthase, inducible (Mus musculus, UniProt P29477); experiment: Inhibitory concentration required to produce 50% inhibition of the response was determined; format: functional
T1 sequence (P29477 whole entry): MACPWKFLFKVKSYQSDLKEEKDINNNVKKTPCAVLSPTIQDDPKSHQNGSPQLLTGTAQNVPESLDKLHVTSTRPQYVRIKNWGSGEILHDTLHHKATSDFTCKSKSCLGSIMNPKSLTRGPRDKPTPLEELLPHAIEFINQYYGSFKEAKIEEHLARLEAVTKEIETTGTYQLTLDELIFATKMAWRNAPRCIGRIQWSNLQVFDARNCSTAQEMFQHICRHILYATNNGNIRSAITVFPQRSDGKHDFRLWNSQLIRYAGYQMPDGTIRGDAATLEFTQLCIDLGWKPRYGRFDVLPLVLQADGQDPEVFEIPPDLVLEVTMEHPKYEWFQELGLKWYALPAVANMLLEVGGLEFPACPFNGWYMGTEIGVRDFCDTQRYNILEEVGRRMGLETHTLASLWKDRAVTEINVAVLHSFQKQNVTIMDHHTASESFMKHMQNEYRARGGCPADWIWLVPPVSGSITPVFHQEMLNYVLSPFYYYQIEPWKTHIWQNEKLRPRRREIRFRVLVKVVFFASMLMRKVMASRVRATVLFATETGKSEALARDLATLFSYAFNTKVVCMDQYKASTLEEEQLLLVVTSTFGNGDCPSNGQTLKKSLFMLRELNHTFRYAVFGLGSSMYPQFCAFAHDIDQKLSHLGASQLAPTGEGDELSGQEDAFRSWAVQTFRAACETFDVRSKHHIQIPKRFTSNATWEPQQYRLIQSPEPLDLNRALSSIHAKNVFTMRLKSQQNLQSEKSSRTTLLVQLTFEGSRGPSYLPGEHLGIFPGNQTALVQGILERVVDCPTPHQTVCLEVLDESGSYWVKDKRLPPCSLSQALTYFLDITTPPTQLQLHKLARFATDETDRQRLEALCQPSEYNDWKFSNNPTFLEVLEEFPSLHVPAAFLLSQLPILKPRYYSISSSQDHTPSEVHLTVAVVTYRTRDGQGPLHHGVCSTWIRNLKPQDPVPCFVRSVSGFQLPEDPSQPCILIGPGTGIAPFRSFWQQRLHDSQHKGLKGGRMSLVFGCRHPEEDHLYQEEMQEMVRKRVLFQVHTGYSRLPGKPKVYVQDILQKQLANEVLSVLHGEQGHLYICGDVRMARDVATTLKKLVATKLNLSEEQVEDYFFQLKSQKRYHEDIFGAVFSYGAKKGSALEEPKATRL
How it was run: (§1)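 Murine RAW 264.7 macrophages (DMEM, 10% FBS, 2 mM L-glutamine, penicillin/streptomycin) at 2 × 10⁶/mL co-incubated with E. coli LPS and test compound or vehicle, 37 °C, 20 h. Nitrite in the medium measured fluorometrically against a sodium nitrite standard curve. IC50 calculated from at least four significant concentrations and reported with 95% confidence limits. MTT reduction used to check cytotoxicity.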

[2] = biological target: T2, Nitric oxide synthase, inducible (Mus musculus) (UniProt P29477); experiment: Percent inhibition of Nitrite accumulation at a concentration of 10 uM was determined in RAW 264.7 cells; format: functional, cell-based
T2 sequence (whole entry): T1 sequence (P29477 whole entry)
How it was run: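 Nitrite accumulation measured in RAW 264.7 cells at 2 × 10⁶/mL stimulated with E. coli LPS, with compound at 10 µM or vehicle, 37 °C, 20 h. Nitrite read fluorometrically against a sodium nitrite standard curve. Reported as mean±SEM % inhibition (n=6). One-way ANOVA followed by Dunnett's test.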

[3] = biological target: T1, Nitric oxide synthase, inducible; experiment: Inhibitory concentration required to produce 50% inhibition of the response was determined; range-0.811.70 uM; format: functional; how it was run: as §1
[4] = biological target: T1, Nitric oxide synthase, inducible; experiment: Inhibitory concentration required to produce 50% inhibition of the response was determined; range-0.431.12 uM; format: functional; how it was run: as §1
[5] = biological target: T1, Nitric oxide synthase, inducible; experiment: Inhibitory concentration required to produce 50% inhibition of the response was determined; range-0.431.85 uM; format: functional; how it was run: as §1
[6] = biological target: T1, Nitric oxide synthase, inducible; experiment: Inhibitory concentration required to produce 50% inhibition of the response was determined; range-0.461.81 uM; format: functional; how it was run: as §1
[7] = biological target: T1, Nitric oxide synthase, inducible; experiment: Inhibitory concentration required to produce 50% inhibition of the response was determined; range-0.150.47 uM; format: functional; how it was run: as §1
[8] = biological target: T1, Nitric oxide synthase, inducible; experiment: Inhibitory concentration required to produce 50% inhibition of the response was determined; range-0.541.16 uM; format: functional; how it was run: as §1

inhibition [2] | Compound | also measured
60.1% | COc1ccc(OC)c(/C=C/C(=O)c2ccc(C(F)(F)F)cc2)c1 | –
76.3% | COc1cc(OC)c(/C=C/C(=O)c2ccccc2C(F)(F)F)c(OC)c1 | IC50 [3]: 1020 nM
99% | COc1ccc(OC)c(/C=C/C(=O)c2ccccc2C(F)(F)F)c1 | IC50 [5]: 910 nM
77.5% | COc1ccc(/C=C/C(=O)c2ccccc2C(F)(F)F)c(OC)c1 | IC50 [6]: 840 nM
55.7% | COc1ccc(/C=C/C(=O)c2ccc(F)cc2)c(OC)c1 | –
73.7% | COc1cc(OC)c(OC)cc1/C=C/C(=O)c1ccccc1C(F)(F)F | IC50 [7]: 280 nM
46.8% | COc1ccc(/C=C/C(=O)c2ccc(C(F)(F)F)cc2)c(OC)c1 | –

Second part, the compound before the results:

Compound | inhibition [2] | also measured
COc1cc(/C=C/C(=O)c2ccc(F)cc2)cc(OC)c1OC | 94.1% | IC50 [1]: 30 nM
COc1cc(/C=C/C(=O)c2ccc(C(F)(F)F)cc2)cc(OC)c1OC | 55.8% | –
COc1cc(OC)c(OC)cc1/C=C/C(=O)c1ccc(C(F)(F)F)cc1 | 49.3% | –
COc1cc(OC)c(OC)cc1/C=C/C(=O)c1cccc(C(F)(F)F)c1 | 26.7% | –
COc1cc(OC)c(OC)cc1/C=C/C(=O)c1ccc(F)cc1F | 81.7% | IC50 [4]: 640 nM
COc1cc(OC)c(/C=C/C(=O)c2ccc(C(F)(F)F)cc2)c(OC)c1 | 43.6% | –
COc1ccc(/C=C/C(=O)c2ccc(F)cc2F)cc1OC | 52.4% | –
COc1cc(OC)c(/C=C/C(=O)c2ccc(F)cc2)c(OC)c1 | 63.9% | –
COc1cc(OC)c(/C=C/C(=O)c2cccc(C(F)(F)F)c2)c(OC)c1 | 75% | IC50 [8]: 1840 nM
COc1cc(OC)c(/C=C/C(=O)c2ccc(F)cc2F)c(OC)c1 | 59% | –

— ChEMBL document CHEMBL1135187, “The synthesis and effect of fluorinated chalcone derivatives on nitric oxide production” (Bioorg Med Chem Lett, 2002)
